Most compounds without a hit are left out; they make up all but 0.94% or so of the library.
GC-A act: GC-A stimulated cGMP production enhancers – HEK293 GC-A cells, cGMP TR-FRET, EC30 ANP, primary screen. 0% at EC30 ANP, 100% saturating ANP. activation, % at 10 µM. AID 1671463, 2021. Atrial natriuretic peptide receptor 1 (Homo sapiens), P16066. actives 0.14% (n = 370,000); in the data active means activation above about 40%
GalR3 antag: GalR3 antagonists in HEK293 cells, primary screen, cell-based, fluorescence readout; Galanin receptor type 3 (Homo sapiens), O60755; HEK293 GalR3-CNG cAMP membrane potential fluorescence; galR3 body fused to GalR1 C-terminus; inhibition, % at 3 µM; actives 0.44% (n = 360,000); AID 651719, 2012;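 active means inhibition above the screen-wide average plus 3 SD, cut at about 13% in these data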;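 further: forskolin and galanin both at EC90 stimulate the cells; cAMP rise reported by CNG channel membrane potential dye signal; 0% = forskolin plus galanin with DMSO and 100% = forskolin alone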
Arr AP2 block: inhibitors of beta-arrestin/AP2 binding, primary screen, biochemical, GPCR trafficking, flow cytometry; FITC-arrestin peptide / GST-AP2 beads; AP2 beta2 appendage carries R879A mutation; inhibition, % at 10 µM; actives 0.31% (n = 340,000); AID 504490, 2011;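 active means inhibition above a set limit, near 3 SD of compounds lacking own fluorescence, cut at about 54% in these data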;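 further: plate controls were DMSO wells for no effect and 5 µM unlabelled arrestin peptide for full effect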
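Assay system: GST-AP2 R879A bound to glutathione beads, E. coli-expressed; Medium: PBS with 0.05% Tween 20 and 0.1% BSA; Also added: fluorescein-tagged arrestin peptide at 50 nM final; Timing: 12 min plus 1 h, RT; Measured by: flow cytometry, FL1 (488/535 nm); Evaluation: percent drop in bead-associated FITC signal.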
GC-B act: human GC-B receptor activators, primary screen, HEK293 GC-B cells, cGMP TR-FRET, EC30 CNP. 0% at EC30 CNP, 100% saturating CNP. activation, % at 10 µM. actives 0.11% (n = 370,000). AID 1920062, 2024;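 active means activation at 10 µM reaching about 35% in either raw or pattern-adjusted values, limit read from the data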
GalR3 antag conf: GalR3 antagonist hit confirmation, cell-based, fluorescence, triplicate; shares compounds with GalR3 antag; inhibition, % at 3 µM; HEK293 GalR3 CNG cAMP biosensor, membrane potential fluorescence; galR3 fused to GalR1 carboxy tail; challenged with forskolin and galanin at EC90; actives 59% (n = 1,600);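 active means inhibition above the primary screen's cutoff, the mean inhibition of all screened compounds plus 3 SD, cut at about 13% in these data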;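 further: 0% = forskolin plus galanin and 100% = forskolin alone with DMSO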
HEK-CNG parental: nonspecific cAMP agonists in parental HEK-CNG cells, counter-screen for GalR3 antagonist project, cell-based, fluorescence, high throughput. shares compounds with GalR3 antag. activation, % at 3 µM. actives 10% (n = 1,600). HEK293-CNG parental cells, cAMP membrane potential fluorescence; normalised: DMSO wells 0%, forskolin wells 100%; in the data active means activation above about 1.3%
The depositor's hits bear a star.

Screening O=C(/C=C(\Nc1ccc(Cl)c(C(F)(F)F)c1)c1ccccc1)c1ccccc1 returned GC-A act -2, GalR3 antag -7 and GC-B act 1.
`COc1cc(/C=N\n2nnnc2N)ccc1OCc1ccc(F)cc1` gave GC-A act 12, GalR3 antag 21*, Arr AP2 block 13, GC-B act 12, GalR3 antag conf 25* and HEK-CNG parental 1.
For COc1ccc2c(c1)C(NC(=O)C(F)(F)F)CC21CCCCC1 (centres undefined) the results were GC-A act 0, GalR3 antag -9 and GC-B act -7.
For CCCCCCCC[n+]1cccc2c3ccccc3ccc21 the results were GC-A act 13, GalR3 antag 65*, Arr AP2 block -13, GC-B act 2, GalR3 antag conf 54* and HEK-CNG parental 3.1*.
`O=[N+]([O-])c1ccc(NC(=S)N/C(=N/CS(=O)(=O)c2ccccc2)c2ccccc2)cc1` gave GC-A act 3, GalR3 antag 13*, Arr AP2 block -9, GC-B act 7, GalR3 antag conf 7 and HEK-CNG parental 1.
`O=[N+]([O-])c1c(Nc2ccc(O)cc2)cc(Cl)c2nonc12` gave GC-A act 62*, GalR3 antag 58*, Arr AP2 block 20, GC-B act 50*, GalR3 antag conf 51* and HEK-CNG parental 0.
`C[C@@H]1C=CCCO[C@]12C(=O)N(Cc1ccccc1C(F)(F)F)c1ccccc12` gave GC-A act -3, GalR3 antag -5 and GC-B act -2.
Screening Cc1cc(C)nc(SCC(=O)Nc2ccnc3ccccc23)n1 returned GC-A act -2, GalR3 antag 55*, Arr AP2 block -6, GC-B act -1, GalR3 antag conf 121* and HEK-CNG parental 0.
For CN(C)c1ccc(C=c2c3ccccc3n3c2c2c([n+]3C)CCCC2)cc1 the results were GC-A act 10, GalR3 antag 81*, Arr AP2 block 4, GC-B act -15, GalR3 antag conf 89* and HEK-CNG parental -2.
`Cc1[nH]nc(SCC(=O)N2CCCCC2)c1[N+](=O)[O-]` gave GC-A act -2, GalR3 antag -1, Arr AP2 block -7 and GC-B act 8.
`COCCCNc1nc2ccccc2nc1NS(=O)(=O)c1ccc(C)c(C)c1` gave GC-A act 0, GalR3 antag 9, Arr AP2 block 7 and GC-B act -4.
`CN1C(=O)C(CC(=O)Nc2ccc(F)cc2)N(Cc2cccs2)C1=S` (centres undefined) gave GC-A act 0, GalR3 antag 15*, Arr AP2 block -5, GC-B act -2, GalR3 antag conf 4 and HEK-CNG parental -1.
Screening O=C(CSC1=NCCS1)Nc1ccnc2ccccc12 returned GC-A act 2, GalR3 antag 99*, Arr AP2 block -1, GC-B act 1, GalR3 antag conf 109* and HEK-CNG parental 0.
`O=S(=O)(Nc1nc2ccccc2nc1NCC1CCCO1)c1cc(Cl)ccc1Cl` (centres undefined) gave GC-A act 0, GalR3 antag 15*, Arr AP2 block 14, GC-B act -2, GalR3 antag conf 1 and HEK-CNG parental 0.
Screening Cc1ccccc1C(=O)Nc1ccccc1N1CCCCC1 returned GC-A act -27, GalR3 antag -6, Arr AP2 block 1 and GC-B act -8.
For C#CCN(Cc1cccc(F)c1)C(=O)c1nnc2c3ccccc3n(S(=O)(=O)c3ccc(C)cc3)c2n1 the results were GC-A act 3, GalR3 antag -3 and GC-B act 7.
Screening O=S(=O)(c1ccccc1)c1ncc(C(F)(F)F)cc1Cl returned GC-A act 7, GalR3 antag 15*, Arr AP2 block 37, GC-B act 7, GalR3 antag conf 24* and HEK-CNG parental 1.
Screening Cc1nn(-c2ccccc2)c(Cl)c1/C=C(\CC(=O)O)c1nc2ccccc2s1 returned GC-A act 2, GalR3 antag 13*, Arr AP2 block 0, GC-B act -7, GalR3 antag conf 3 and HEK-CNG parental 0.
Screening O=C(Nc1ccc(S(=O)(=O)N2CCCC2)cc1)c1cccs1 returned GC-A act 0, GalR3 antag -6, Arr AP2 block 4 and GC-B act 1.
For Cc1ccccc1-c1cccc2c3c([nH]c12)[C@@H]1C[C@H]2[C@@H](C(=O)N1CC3)[C@H](C)ON2C the results were GC-A act 0, GalR3 antag -6 and GC-B act 1.
For Cn1nccc1C(=O)Nn1cnnc1 the results were GC-A act 2, Arr AP2 block 21, GC-B act -2, GalR3 antag conf 6 and HEK-CNG parental 0.
O=C(N/N=C(\c1ccccc1)c1cccnc1)c1cccc(F)c1 was read as GC-A act 4, GalR3 antag 42*, Arr AP2 block 8, GC-B act 5, GalR3 antag conf 38* and HEK-CNG parental 0.
Screening N/C(=N\OC(=O)c1ccc(Cl)c(Cl)c1)c1cccnc1 returned GC-A act -1, GalR3 antag -5, Arr AP2 block 0 and GC-B act -13.
`NC1=NC[C@H](Cc2ccc(O)cc2)N1CCc1cccc(F)c1` gave GC-A act 1, GC-B act 3, GalR3 antag conf 7 and HEK-CNG parental 0.
`COc1ccc(Cl)cc1CN1CCOCC1` gave GC-A act 7, GalR3 antag 13*, Arr AP2 block 24, GC-B act 6, GalR3 antag conf 8 and HEK-CNG parental 0.
For Nc1nc(NCc2ccco2)nc(Nc2ccccc2)c1[N+](=O)[O-] the results were GC-A act 1, GalR3 antag -3, Arr AP2 block 10 and GC-B act -5.
For Nc1[nH]c2cc(C(F)(F)F)ccc2c1C(=O)NC1CCCCC1 the results were GC-A act 1 and GC-B act 0.

From PubChem BioAssay
